Assays:
[1] = (§1) Inhibition of human CD8+ve […] cell proliferation; format: functional, tissue-based; settings: CD8-positive T cell
Summary of the method: (§2)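 Human T cells, proliferation inhibition measured over a dose series, run in triplicate (n=3). IC50 was taken from dose-response curves fitted by four-parameter non-linear regression.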

[2] = (§3) Inhibition of human CD4+ve Th cell proliferation; format: functional, tissue-based; summary of the method: as §2
CD8-positive T cell = test: as §1; format: functional, tissue-based; summary of the method: as §2
T cell = test: Immunosuppressive activity in human primary T-cells extracted form PBMC assessed as inhibition of CD3/CD28-induced IFN-gamma recovery in cell culture media at 2-32 uM incubated for 120 hrs by ELISA; format: functional, tissue-based; settings: dose microM 2-32, time 120.0 hrs
CD4+ve Th = test: as §3; format: functional, tissue-based; summary of the method: as §2
[3] = Immunosuppressive activity in human primary T-cells extracted from PBMC assessed as inhibition of CD3/CD28-induced IFN-gamma recovery in cell culture media incubated for 120 hrs by ELISA relative to control; format: functional
[4] = Inhibition of human T cell proliferation relative to control; format: functional
[5] = Inhibition of B cell (unknown origin) proliferation; format: functional, tissue-based
[6] = Inhibition of T cell (unknown origin) proliferation; format: functional, tissue-based

## C[C@H]1[C@@H](O[C@@H]2O[C@H](CO)[C@@H](O[C@H]3O[C@H](CO)[C@@H](O)[C@H](O)[C@H]3O)[C@H](O)[C@H]2O)O[C@@H]2O[C@@]3(C)CC[C@H]4[C@H](C)CC[C@@H]1[C@@]24OO3
[1]
  IC50: 4 µM
[2]
  IC50: 9.09 µM

## C[C@H]1[C@H](O[C@H]2O[C@@H](C)[C@H](O)[C@@H](O)[C@H]2O)O[C@@H]2O[C@@]3(C)CC[C@H]4[C@H](C)CC[C@@H]1[C@@]24OO3
[1]
  IC50: 3.36 µM
CD8-positive T cell
  inhibition: Dose-dependent effect
T cell
  inhibition: Dose-dependent effect
[2]
  IC50: 3.83 µM
CD4+ve Th
  inhibition: Dose-dependent effect

## C[C@H]1[C@H](O[C@@H]2O[C@H](CO)[C@@H](O)[C@H](O)[C@@H]2O)O[C@@H]2O[C@@]3(C)CC[C@H]4[C@H](C)CC[C@@H]1[C@@]24OO3
[1]
  IC50: 2.65 µM
CD8-positive T cell
  inhibition: Dose-dependent effect
[3]
  inhibition (INH): 98%
[4]
  inhibition (INH): 88%
T cell
  inhibition: Dose-dependent effect
[2]
  IC50: 3.49 µM
CD4+ve Th
  inhibition: Dose-dependent effect

## C[C@H]1[C@@H](O[C@H]2OC[C@H](O)[C@H](O)[C@H]2O)O[C@@H]2O[C@@]3(C)CC[C@H]4[C@H](C)CC[C@@H]1[C@@]24OO3
[1]
  IC50: 13 µM
[2]
  IC50: 14.1 µM

## C[C@H]1[C@@H](O[C@H]2OC[C@@H](O)[C@H](O)[C@H]2O)O[C@@H]2O[C@@]3(C)CC[C@H]4[C@H](C)CC[C@@H]1[C@@]24OO3
[1]
  IC50: 9.52 µM
[2]
  IC50: 10.8 µM

## C[C@H]1[C@@H](O)O[C@@H]2O[C@@]3(C)CC[C@H]4[C@H](C)CC[C@@H]1[C@@]24OO3 [ARTENIMOL]
[1]
  IC50: 5.53 µM
[2]
  IC50: 4.03 µM

## C[C@H]1[C@@H](O[C@H]2O[C@H](CO)[C@@H](O)[C@H](O)[C@@H]2O)O[C@@H]2O[C@@]3(C)CC[C@H]4[C@H](C)CC[C@@H]1[C@@]24OO3
[1]
  IC50: > 32 µM
[2]
  IC50: > 32 µM

## C[C@H]1[C@@H](O[C@H]2O[C@H](CO)[C@@H](O)[C@H](O)[C@H]2O)O[C@@H]2O[C@@]3(C)CC[C@H]4[C@H](C)CC[C@@H]1[C@@]24OO3
[1]
  IC50: 19.4 µM
[2]
  IC50: 17.9 µM

## C[C@H]1[C@@H](OCCN)O[C@@H]2O[C@@]3(C)CC[C@H]4[C@H](C)CC[C@@H]1[C@@]24OO3
[1]
  IC50: 1.36 µM
[5]
  IC50: 2.6 µM
[6]
  IC50: 1.2 µM
[2]
  IC50: 1.05 µM

## C[C@H]1[C@@H](O[C@H]2O[C@H](CO)[C@H](O)[C@H](O)[C@H]2O)O[C@@H]2O[C@@]3(C)CC[C@H]4[C@H](C)CC[C@@H]1[C@@]24OO3
[1]
  IC50: 8.63 µM
[2]
  IC50: 10.4 µM

Source: ChEMBL document CHEMBL4725272, “Studies on the stereoselective synthesis and immunosuppressive activity of dihydroartemisinin-O-glycoside derivatives” (Bioorg Med Chem Lett, 2020)
